High-throughput results deposited in PubChem by The Scripps Research Institute Molecular Screening Center.
CHRM5 agonist: CHRM5 agonism in calcium assay; AID 624037; P08912; 0.19% of 360,000 active; CHO-K1 hM5 cells, Fluo-8 calcium fluorescence; 0% DMSO wells, 100% maximal acetylcholine response; activation, % at 3 µM;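 active = activation above the run's mean over test compounds plus 3 SD, cut at about 23% in these data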;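 note: signal is peak over basal fluorescence ratio across the kinetic read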
CHRM5 PAM: CHRM5 positive allosteric modulation; P08912; 0.3% of 360,000 active; activation, % at 3 µM; CHO-K1 hM5, Fluo-8 calcium, ACh EC20 PAM; 0% = ACh EC20, 100% = ACh EC100; AID 624038;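 active = activation above the run cutoff, the mean activation of all test compounds plus 3 SD, cut at about 18% in these data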
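system = human M5 receptor in CHO-K1 cells | compound = one concentration, 3 µM final (nominal) | schedule = Post-acetylcholine fluorescence recording 140 s | signal = Fluo-8 calcium dye fluorescence, kinetic read | benchmarks = low control EC20 acetylcholine (0%), high control EC100 acetylcholine (100%) | repeats = singlicate, one well per test compound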
M4 antag: antagonists of human muscarinic M4 receptor (CHRM4); CHO-hM4 cells, ACh EC80, Fluo-8 calcium fluorescence; inhibition, % at 3 µM; P08173; 0.73% of 360,000 active; AID 624125;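 active = inhibition above its plate's cutoff, the mean inhibition of sample wells plus 3 SD, cut at about 27% in these data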;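 note: 0% = acetylcholine EC80 with DMSO and 100% = DMSO without agonist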
Target sequence (P08173 whole entry, looked up): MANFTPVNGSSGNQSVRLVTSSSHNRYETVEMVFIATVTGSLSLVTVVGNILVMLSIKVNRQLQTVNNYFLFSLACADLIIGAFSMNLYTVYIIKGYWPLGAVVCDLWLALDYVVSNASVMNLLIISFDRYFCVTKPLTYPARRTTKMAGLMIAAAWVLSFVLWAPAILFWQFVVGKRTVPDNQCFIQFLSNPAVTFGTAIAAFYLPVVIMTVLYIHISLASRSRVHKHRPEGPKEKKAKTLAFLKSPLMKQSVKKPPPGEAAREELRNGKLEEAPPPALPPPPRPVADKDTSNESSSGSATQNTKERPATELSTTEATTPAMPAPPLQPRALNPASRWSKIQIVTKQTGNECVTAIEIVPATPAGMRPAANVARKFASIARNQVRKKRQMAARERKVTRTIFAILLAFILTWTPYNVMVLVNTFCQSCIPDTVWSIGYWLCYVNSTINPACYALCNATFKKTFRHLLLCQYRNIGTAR
M5 antag: blocks acetylcholine activation of human M5 receptor | P08912 | CHO-hM5 cells, Fluo-8 calcium fluorescence, ACh EC80 | inhibition, % at 3 µM | 0.59% of 360,000 active | AID 624040;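 active = inhibition above a per-plate cutoff, the mean of that plate's test compounds plus 3 SD, cut at about 27% in these data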;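 note: 0% = acetylcholine EC80 with DMSO and 100% = DMSO without agonist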
CHRM4 PAM: potentiates acetylcholine response at human M4 receptor; activation, % at 3 µM; CHO-K1 hM4/Gqi5, Fluo-8 calcium fluorescence, ACh EC20; 0% = ACh EC20, 100% = maximal ACh; 0.4% of 360,000 active;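 active = activation above its plate's cutoff, the mean activation of sample wells plus 3 SD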
CHRM4 agonist: agonists of human muscarinic M4 receptor (CHRM4); P08173; CHO-K1 hM4/Gqi5, Fluo-8 calcium fluorescence; vehicle 0%, full acetylcholine response 100%; activation, % at 3 µM; 0.14% of 360,000 active; AID 624127;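 active = activation above the run mean over all test wells plus 3 SD, cut at about 32% in these data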;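 note: peak over basal fluorescence ratio per well then scaled between controls; 0% = DMSO wells and 100% = acetylcholine at EC100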
* = called active by the depositor. Sampled rows, rich in hits. Any-hit rate of the full collection: about 1.9%.

SMILES | CHRM5 agonist | CHRM5 PAM | M4 antag | M5 antag | CHRM4 PAM | CHRM4 agonist
COc1cc2cc(C(=O)NCCc3c[nH]c4ccccc34)c(N)nc2cc1OC | 24* | -22 | 7 | 25 | -3 | 33*
OC(CCN1CCCC1)(c1ccccc1)C1CCCCC1 (stereo not drawn) | -2 | -19 | 99* | 99* | -17 | 1
COCCNC(=O)C1CCCN(Cc2ccccc2)CC1 (stereo not drawn) | -1 | 0 | -12 | 7 | 4 | 0
CC(=O)OCCNc1cc(N2CCN(C)CC2)c2noc3c2c1C(=O)c1ccccc1-3 | 1 | -5 | -9 | 7 | 3 | 0
COc1ccc(S(=O)(=O)N(C)C[C@@H]2OCc3cnnn3CCCC(=O)N([C@@H](C)CO)C[C@@H]2C)cc1 | 1 | -3 | -17 | -5 | 19* | 1
CCN(CC)S(=O)(=O)c1cccc(NC(=O)CNc2cccc(S(=O)(=O)N3CCCC3)c2)c1 | -2 | -12 | 12 | 38* | -6 | 8
CC(C)CCN1C(=O)c2cccc3c(N)ccc(c23)C1=O | 313* | -32 | 47* | 70* | -18 | 97*
O=c1c(Cl)c(Cl)cnn1Cc1nnc(-c2ccccc2Br)o1 | 80* | -21 | 99* | 101* | -24 | 120*
COc1cc(CCC(=O)OCC(=O)Nc2ncc(Cl)cc2Cl)cc(OC)c1OC | -1 | 1 | 6 | 13 | 16 | 2
COc1ccc(C)cc1Nc1n[n+](-c2ccccc2)c(-c2c(OC)ccc3ccccc23)s1 | -2 | -31 | 17 | 27* | -6 | 21
COc1ccccc1OCc1ccc(C(=O)N2CCCCC2)o1 | 1 | 22* | 25 | 22 | 34* | 16
CC(C)C(=O)Nc1ccc(N2CCCC2)cc1 | -2 | 1 | 30* | 1 | -13 | 0
O=C1C2CSCN2C(=O)CN1CCCN1CCN(C(c2ccccc2)c2ccccc2)CC1 (stereo not drawn) | -10 | -19 | 32* | 21 | -16 | 1
COc1ccccc1N(C(=O)c1cncc(Br)c1)c1nc(-c2ccc(C)cc2)cs1 | -1 | 18 | -8 | -18 | 4 | 0
Cc1cccc(N2CCN(C(=O)Cn3nc(C)n4cccc4c3=O)CC2C)c1 (stereo not drawn) | 4 | -8 | -2 | 7 | -4 | 12
Cc1c(Cl)cccc1NC(=S)N(CCCN1CCOCC1)Cc1cccs1 | -5 | -17 | 56* | 3 | -39 | 2
C=CCc1cc(C=O)cc(OCC)c1O | -1 | 4 | 0 | -2 | 3 | 1
Cc1cc(OC(C)C(=O)NCc2ccccn2)c2c(C)c(C)c(=O)oc2c1 (stereo not drawn) | -3 | 0 | -2 | 10 | 6 | 0
CN1C=CC=C/C1=C1\SC(=S)N(c2ccccc2)C1=O | -5 | -2 | -5 | -1 | 17* | 1
COc1ccc(CCNC(=O)c2ccc3c(=O)n4c(nc3c2)CCC4)cc1OC | 4 | 2 | -8 | -3 | 9 | 2
Cc1cc(=O)[nH]c(SCC(=O)N2CCN(S(=O)(=O)c3ccccc3)C2)n1 | -1 | -1 | 4 | -8 | 4 | 0
CCCCNC(=O)c1nc(C2CCN(S(=O)(=O)c3ccc(S(C)(=O)=O)cc3)CC2)oc1-c1ccccc1 | -4 | -19 | 11 | 30* | -18 | 14
Cc1noc(C)c1CS(=O)(=O)c1ccc([N+](=O)[O-])cc1 | -4 | -6 | 6 | 20 | 6 | 0
COc1ccccc1Oc1ccc2c(c1)C(=O)N(c1cccc3ncccc13)C2=O | 10 | -20 | 21 | 39* | -12 | 12
Cc1cc(C(=O)Nc2ccc(Br)cc2)cs1 | -2 | -3 | -4 | 4 | -3 | 7
Fc1ccc(-c2cc(C(F)(F)C(F)F)[nH]n2)cc1 | 32* | -9 | 6 | 13 | -12 | 28
Cc1ccc(C(=O)N/C(=C/c2ccc(-c3ccc([N+](=O)[O-])cc3)o2)C(=O)NCCCN(C)C)cc1 | 4 | 8 | 1 | -3 | -1 | 5
N#Cc1c(N)c(C#N)c(-c2ccc(O)cc2)c2c1CCCC2 | 0 | -2 | 1 | 3 | 5 | 8
Cc1[nH]c2ccccc2c1CCNC(=O)c1ccc2nccnc2c1 | 0 | 0 | -13 | 10 | -1 | 7
